High-throughput results (PubChem BioAssay)
SR-BI HDL uptake: blocks mouse SR-BI lipid uptake from DiI-HDL; ldlA[mSR-BI] CHO cells, DiI-HDL uptake fluorescence, 3 h; Q61009; 0.96% of 320,000 active; inhibition, % at 12.5 µM;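 active means mean replicate inhibition of at least 70% and a set share of replicates each scoring 70 or more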;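 further: 0% = median of neutral control wells and 100% = median of positive control wells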
S100A4 inh HTS: inhibitors of human S100A4 binding to myosin IIA peptide; S100A4/TAMRA-MyoIIA peptide fluorescence polarization; inhibition, % at 10.7 µM; 0.14% of 360,000 active; AID 652163;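 active means mean inhibition of at least 70% across replicates, with every replicate also reaching that level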
Target sequence (P26447 whole entry, looked up): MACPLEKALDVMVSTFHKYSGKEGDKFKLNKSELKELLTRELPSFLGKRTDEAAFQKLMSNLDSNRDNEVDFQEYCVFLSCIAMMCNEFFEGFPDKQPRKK
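Assay system: human S100A4 monomer with TAMRA-labelled myosin IIA peptide / Buffer or medium: Calcium-containing HEPES buffer, pH 7.2 / Reagent: TAMRA-labelled myosin IIA heavy-chain peptide probe, 5 nM / Compound: one dose per compound / Timing: polarization read 5 min after assay mix addition, stable 5–60 min / Benchmarks: neutral control DMSO, positive control TFP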
dFosB activator: mouse delta FosB homodimer activation. 0.99% of 340,000 active. activation, % at 25 µM. P13346. purified delta FosB, TAMRA-CDK5 oligo fluorescence polarization; percent of positive-control signal above neutral wells;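 active means mean activation above about 17%, with every replicate also reaching it, limit read from the data, passing the limit was not always enough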
Target sequence (P13346 whole entry, looked up): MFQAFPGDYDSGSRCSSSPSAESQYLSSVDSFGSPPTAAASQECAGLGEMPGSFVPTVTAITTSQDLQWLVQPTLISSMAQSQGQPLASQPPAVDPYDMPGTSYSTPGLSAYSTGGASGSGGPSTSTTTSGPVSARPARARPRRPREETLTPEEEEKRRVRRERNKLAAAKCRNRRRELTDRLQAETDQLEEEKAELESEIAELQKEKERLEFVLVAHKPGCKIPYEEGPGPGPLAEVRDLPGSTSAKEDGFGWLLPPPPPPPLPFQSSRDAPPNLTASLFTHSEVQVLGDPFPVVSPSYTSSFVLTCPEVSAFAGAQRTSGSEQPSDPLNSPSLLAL
SR-BI uptake up: SR-BI HDL lipid transfer activation; AID 504775; 0.096% of 320,000 active; activation, % at 12.5 µM; CHO ldlA[mSR-BI] cells, DiI-HDL uptake fluorescence, 3 h; 100 = double the neutral-control signal;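 active means mean replicate activation of at least 60% and every replicate at or above 60%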;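 further: 0% = median plate neutral-control signal and 100% = twice that signal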
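Test system: SR-BI-overexpressing, LDLR-lacking CHO cells; Medium: Ham's F12 with 0.5% BSA, HEPES 25 mM, pH 7.4; Schedule: 3 h, 37 °C; Technique: bottom-read fluorescence, 550/595 nm.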
RAD54 inh: blocks human RAD54 Holliday junction branch migration; Q92698; FAM/BHQ fluorescence; inhibition, % at 10.4 µM; 0.14% of 360,000 active; AID 602329;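 active means mean normalized replicate activity at least 40 and at least half of replicates scoring 40 or more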;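 further: 0% = median of neutral control wells and 100% = median of positive control wells; inhibitors cause a drop in the FAM fluorescence signal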
PvdQ acylase: P. aeruginosa PvdQ acylase inhibition; 0.063% of 340,000 active; inhibition, % at 10 µM; purified PvdQ acylase, fluorescence plate reader; AID 488965; in the data active means inhibition above about 30%, passing the limit was not always enough;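 further: 0% = vehicle neutral wells and 100% = reference inhibitor wells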
* = called active by the depositor. Shown are actives, neighbours in structure and some others; about 1.6% of the full set was active somewhere.

What do the screens show for `Nc1ccc(C(=O)Nc2ccc(OC(F)(F)C(F)F)c(NC(=O)c3ccc(N)cc3)c2)cc1`?
SR-BI HDL uptake: 77*; S100A4 inh HTS: -6; dFosB activator: -5; SR-BI uptake up: -77; RAD54 inh: 6; PvdQ acylase: -3

What do the screens show for `O=C(CCc1ccccc1Cl)NC1CCCN(c2ccc(C(F)(F)F)cn2)C1` (stereo unspecified)?
SR-BI HDL uptake: -17; S100A4 inh HTS: 179*; dFosB activator: -12; SR-BI uptake up: 17; RAD54 inh: -7; PvdQ acylase: 0

How did Cc1nc(N2CCC(C)CC2)c2c(C)c(C(=O)Nc3ccc(C(F)(F)F)cc3)sc2n1 do in these assays?
SR-BI HDL uptake: 75*; S100A4 inh HTS: 3; dFosB activator: -5; SR-BI uptake up: -75; PvdQ acylase: 1

How did CCOc1cc(/C=N/NC(=O)c2ccc(-c3csc(Nc4ccc(C)cc4)n3)cc2)ccc1OCC(=O)O do in these assays?
SR-BI HDL uptake: inconclusive; S100A4 inh HTS: 0; dFosB activator: -21; SR-BI uptake up: -71; PvdQ acylase: 0

How did Cc1cc(C)c2sc(N(CCCN(C)C)C(=O)c3ccc(S(=O)(=O)N4CCc5ccccc5C4)cc3)nc2c1 do in these assays?
SR-BI HDL uptake: 20; dFosB activator: 100*; SR-BI uptake up: -20; RAD54 inh: 6; PvdQ acylase: -15

How did CCN=C1S/C(=C\c2ccc(Sc3ccc(Cl)cc3)o2)C(=O)N1CC do in these assays?
SR-BI HDL uptake: 31; dFosB activator: -9; SR-BI uptake up: -31; RAD54 inh: -15; PvdQ acylase: -2

What do the screens show for `Cc1cccc(NC(=O)CN2CCc3cc4c(cc3C2)OCCCO4)c1`?
SR-BI HDL uptake: -222; S100A4 inh HTS: 2; dFosB activator: -5; SR-BI uptake up: 222*; RAD54 inh: -2; PvdQ acylase: -2

What do the screens show for `C[C@@H]1CCCCO[C@@H](CN(C)C(=O)Nc2ccc(C(F)(F)F)cc2)[C@H](C)CN([C@H](C)CO)C(=O)c2cc(NC(=O)c3ccncc3)ccc2O1`?
S100A4 inh HTS: 6; RAD54 inh: 7

What do the screens show for `CCOc1ccc2c(c1)-c1c(ssc1=S)C(C)(C)N2C`?
SR-BI HDL uptake: 89*; dFosB activator: -4; SR-BI uptake up: -89; RAD54 inh: -3; PvdQ acylase: -12

How did CCOc1ccc(NC2=CC(=O)C(=O)c3ccccc32)cc1 do in these assays?
SR-BI HDL uptake: 21; S100A4 inh HTS: -1; dFosB activator: -4; SR-BI uptake up: -21; PvdQ acylase: -8

What do the screens show for `C[C@H](CO)N1C[C@H](C)[C@@H](CN(C)S(=O)(=O)c2cn(C)cn2)Oc2ncc(C3=CCCC3)cc2C1=O`?
S100A4 inh HTS: -12; RAD54 inh: 9

What do the screens show for `CCCCN(CC)CCCNC(=O)c1cc2cc3ccc(OC)cc3nc2o1`?
dFosB activator: -35; RAD54 inh: 42; PvdQ acylase: -23

Results for C[C@@H]1CN([C@@H](C)CO)C(=O)c2cc(C#CC3CCCCC3)cnc2O[C@H]1CN(C)C(=O)C1CCCCC1 ?
S100A4 inh HTS: -1; RAD54 inh: 1

What do the screens show for `CN(CC(=O)Nc1ccc(F)cc1)C(=O)CCc1nc2ccccc2c(=O)[nH]1`?
SR-BI HDL uptake: -5; S100A4 inh HTS: 10; dFosB activator: -4; SR-BI uptake up: 5; RAD54 inh: 6; PvdQ acylase: 4

How did COc1ccccc1C(=O)NC(=S)Nc1ccccc1N1CCCC1 do in these assays?
SR-BI HDL uptake: 75*; S100A4 inh HTS: -5; dFosB activator: -9; SR-BI uptake up: -75; RAD54 inh: -3; PvdQ acylase: -3

How did C=CCN1C(=O)/C(=C2/Sc3ccc(OC)cc3N2C)SC1=Nc1cccc(O)c1 do in these assays?
SR-BI HDL uptake: 102*; S100A4 inh HTS: 1; dFosB activator: -17; SR-BI uptake up: -102; PvdQ acylase: -7

How did O=C(C[C@H]1CC[C@H]2[C@@H](COC[C@H](O)CN2CC2CCCCC2)O1)NCc1ccc(F)cc1 do in these assays?
S100A4 inh HTS: 3; RAD54 inh: -1

How did CSc1ccccc1NC(=O)CN(Cc1ccccc1)S(C)(=O)=O do in these assays?
SR-BI HDL uptake: 75*; dFosB activator: 3; SR-BI uptake up: -75; RAD54 inh: 8; PvdQ acylase: -5

Results for Cc1ccc(-c2cc(C(=O)N/N=C/c3c(C)nn(-c4ccccc4)c3C)[nH]n2)cc1 ?
SR-BI HDL uptake: 78*; dFosB activator: -4; SR-BI uptake up: -78; RAD54 inh: 6; PvdQ acylase: -4

Results for CCOC(=O)c1c(-c2ccc(OC)cc2)csc1NC(=O)COc1ccc2c(C)cc(=O)oc2c1 ?
SR-BI HDL uptake: 73*; S100A4 inh HTS: -3; dFosB activator: 1; SR-BI uptake up: -73; RAD54 inh: 0; PvdQ acylase: -12

How did C[C@@H]1CN([C@@H](C)CO)C(=O)c2cccc(NC(=O)Nc3ccc(C(F)(F)F)cc3)c2O[C@@H]1CN(C)Cc1ccc(C(=O)Nc2ccccc2N)cc1 do in these assays?
S100A4 inh HTS: -5

Results for CCOc1ccc(-n2c(SCC(=O)Nc3cc(OC)c([N+](=O)[O-])cc3C)nc3ccccc32)cc1 ?
SR-BI HDL uptake: 82*; S100A4 inh HTS: 2; dFosB activator: -8; SR-BI uptake up: -82; RAD54 inh: -7; PvdQ acylase: -7

What do the screens show for `CCCC(=O)Nc1nc(C)c(-c2csc(Nc3cc(OC)ccc3OC)n2)s1`?
SR-BI HDL uptake: 94*; S100A4 inh HTS: -4; dFosB activator: -2; SR-BI uptake up: -94; RAD54 inh: 5; PvdQ acylase: -12

How did C[C@H]1CN([C@@H](C)CO)C(=O)c2cc(NC(=O)NC3CCCCC3)ccc2O[C@@H]1CN(C)C(=O)Nc1ccccc1 do in these assays?
S100A4 inh HTS: 157*; RAD54 inh: 4

Results for C[C@H](CO)N1C[C@H](C)[C@@H](CN(C)C(=O)C2CCOCC2)Oc2ncc(-c3ccccc3)cc2C1=O ?
S100A4 inh HTS: 3; RAD54 inh: 3

What do the screens show for `O=C(Cc1ccccc1)N/N=C/c1cc(Br)cc(Br)c1O`?
SR-BI HDL uptake: 29; S100A4 inh HTS: 3; dFosB activator: 39*; SR-BI uptake up: -29; RAD54 inh: -6; PvdQ acylase: 10

How did C[C@@H]1CN([C@@H](C)CO)C(=O)Cc2cc(NC(=O)Nc3ccc(C(F)(F)F)cc3)ccc2O[C@@H]1CN(C)S(=O)(=O)c1ccc(Cl)cc1 do in these assays?
SR-BI HDL uptake: -90; S100A4 inh HTS: -9; dFosB activator: -1; SR-BI uptake up: 90*; RAD54 inh: -2; PvdQ acylase: -8

How did CN1c2ccc(C#Cc3cccnc3)cc2[C@@H]2[C@@H](CCN2S(=O)(=O)c2ccccc2F)[C@@H]1CO do in these assays?
S100A4 inh HTS: 120*; RAD54 inh: -12
